Source: the RNAGym collection of RNA variant scans (doi:10.1126/science.aae0568)
Variants at the floor of the assay were thinned out.

B1: tRNA (parent)
chain: GUUCCGUUGGCGUAAUGGUAACGCGUCUCCCUCCUAAGGAGAAGACUGCGGGUUCGAGUCCCGUACGGAACG

Variants of: B1
Test: yeast fitness relative to wild type (ratio to wild type); higher = fitter; tRNA-Arg(CCU), competitive growth, 37 C, YPD
How it was run: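 Genotype frequency changes were the basis for Darwinian fitness relative to wild type. The frequencies came from 100-nucleotide paired-end sequencing of gene amplicons from the start population and each end population of pooled yeast strains with tRNA-Arg(CCU) gene variants at the native locus. Competition ran in YPD at 37°C for 24 hours in six replicates, genotypes needed ≥ 100 starting reads, and estimates < 0.5 were set to 0.5.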

Variant	yeast fitness
U2G C27G G52C	≤ 0.5
U2G U13C A21G U35A C55U A65G	≤ 0.5
U2G C49A A57C	≤ 0.5
U2G G41C	0.818
U2G G6A G56C	≤ 0.5
U2G C29G G50C A57U	≤ 0.5
U2G C4U C22U C27U A37C	≤ 0.5
U2G G25C G52A	≤ 0.5
U2G C30A A36G G39C A57G	0.709
U2G C5A A43U	0.68
U2G C34G A43C	0.552
U2G U26A	0.828
U2G G9A G41A	≤ 0.5
U2G C24U C55G A70U	≤ 0.5
U2G G12A C31G C33G A40U G52A C60G C62U	≤ 0.5
U2G C62G A70U	0.822
U2G A65U	0.687
U2G A65G	1.11
U2G C22U C24G A37U	≤ 0.5
U2G G25C G52A A57C A70C	≤ 0.5
U2G C33U A36U A43C A69C	0.767
U2G G9C G12A A42C C46A	0.577
U2G C60G A69U	≤ 0.5
U2G G50A	0.888

Variant	yeast fitness
U2G G50C	0.6
U2G A40C G41C A42U	≤ 0.5
U2G C4A C22U U28G A42U	≤ 0.5
U2G C31U G48C C62A	≤ 0.5
U2G A21C C22U	0.575
U2G A21C C22G	0.541
U2G G9C A20G A42C A43G C46G C49U A69C	≤ 0.5
U2G U7G C60U C61A G67C	≤ 0.5
U2G G44A	0.849
U2G G18A A40C G68C	≤ 0.5
U2G G6A G44A G67C	0.531
U2G C4U G6C C31G	≤ 0.5
U2G C5A A70C	≤ 0.5
U2G A42G	0.866
U2G C24G C29G C31A	≤ 0.5
U2G C27U G68U	0.589
U2G C5A G12A C55G	≤ 0.5
U2G C4A U8C U16C C61G	≤ 0.5
U2G C27G C33U G56A	≤ 0.5
U2G G6C U54A	≤ 0.5
U2G A37C C49G C62A	≤ 0.5
U2G A36U G68C	0.605
U2G C11U A45C U53G A69U	0.544
U2G C24U A45C G48A G67A	≤ 0.5

Variant	yeast fitness
U2G C4U U7G C11G A15C G18A U28C C55U	≤ 0.5
U2G G12U	1.15
U2G C33A	0.632
U2G U3A C5U U7C U8A A20C U35C A37U A57C	0.565
U2G A21C C22G A45G G51A	0.697
U2G C30G G39C	0.551
U2G C55U C61G A65G G68A	≤ 0.5
U2G U16G A21U C33A C66G	≤ 0.5
U2G G38A G52C C61A	0.555
U2G C33A G39C A69U	≤ 0.5
U2G C11U C27G G52C	≤ 0.5
U2G G6A C27U A36U C61U C62G	≤ 0.5
U2G G6A C27U A36U G68C	≤ 0.5
U2G U19A U53C G67A	0.563
U2G G48A C60G	0.541
U2G C22U A57U	≤ 0.5
U2G C49G G50C A70C	≤ 0.5
U2G U3G C11U G52C C55G A70G	≤ 0.5
U2G G10A G50A	≤ 0.5
U2G C5A U19A C30G A43C	≤ 0.5
U2G A45C C61U	0.615
U2G C4U U8C	0.732
U2G C4U U7G C11G A15C G18A C55U	0.75
U2G C22U C24G	0.596

Variant	yeast fitness
U2G U19A A69U	0.551
U2G C49G G50C	0.536
U2G G51A	0.805
U2G C55A C60G C62G	≤ 0.5
U2G G10C A69C	≤ 0.5
U2G C4U A36U	0.587
U2G C31A	0.788
U2G C31U	1.03
U2G C31G	1.02
U2G C31G U35A A45U	≤ 0.5
U2G G18A A21G G25A G51C	≤ 0.5
U2G C5A C55G	0.561
U2G A42C U47A G63C	0.55
U2G A45U C60U	0.549
U2G C34G G39C G41C G67C A70C	≤ 0.5
U2G U8A G23A U26G A43G U54C C55A	≤ 0.5
U2G C4G C31A A37C A57G G67C A69U	≤ 0.5
U2G U7G A43C A45U C60A	≤ 0.5
U2G C29U C49G C55G G63C	≤ 0.5
U2G C27U A40G G48A	0.576
U2G A21C A45G	0.54
U2G C31U A37C	0.56
U2G A20U C34A C55G C66A	≤ 0.5
U2G C22U C62U	0.616

Variant	yeast fitness
U2G G9C A15U U19C	≤ 0.5
U2G G9C G12A A42C C46A U64C	≤ 0.5
U2G G9C A20G A42C C46G C49U G68A A70U	≤ 0.5
U2G C27U A36G	0.552
U2G A36G A40U A43U G56C A57U	≤ 0.5
U2G U7G U16C C34U	≤ 0.5
U2G A20U A43U	0.594
U2G A36U G58A	≤ 0.5
U2G C11A A14C C34A	≤ 0.5
U2G C31U G48C	0.6
U2G C4U G6C C49G	≤ 0.5
U2G G9A U16G C62U U64C	≤ 0.5
U2G C4A U16C C61G G68C	≤ 0.5
U2G C27U G41A A42U C46G	≤ 0.5
U2G G6A G23A C29G G50U C55A	≤ 0.5
U2G C34U A40G C46A	≤ 0.5
U2G C11U C55G	≤ 0.5
U2G A42G C55U	≤ 0.5
U2G G48C G52C C62G	0.541
U2G C30A U35G	0.66
U2G C29G C31A G67A	≤ 0.5
U2G A45C G48A	0.622
U2G A40C G68C	0.54
U2G C33U A42C	0.681

Variant	yeast fitness
U2G C33G G39C A65C	≤ 0.5
U2G G6A A57G	0.527
U2G C4U C61A C62U A65U	0.521
U2G A20G	0.901
U2G C33U A36U A43C	0.688
U2G G41C A65C	0.534
U2G C4U A40C	0.627
U2G C31U G50A C61G C66U A69U	≤ 0.5
U2G A21G A65G	0.663
U2G G6A A70G	0.776
U2G C22U C24G A69U	0.501
U2G C33U G58C	0.566
U2G A21G C61G	≤ 0.5
U2G G18A C49U G52A G68C	≤ 0.5
U2G C22U C24G C66U A70G	≤ 0.5
U2G C46G A65U	0.623
U2G U19C G48C G52C C62G	≤ 0.5
U2G G9A U59A	≤ 0.5
U2G G9A C22A C24A A43C	≤ 0.5
U2G U13A C22U U54A C61G A69C	≤ 0.5
U2G C4A A43U	0.717
U2G A70C	0.836
U2G G9C A15G G48C G51A	≤ 0.5
U2G A43U U47C	0.731

Variant	yeast fitness
U2G U8C U26C G56A	≤ 0.5
U2G U7C A37C U59C	≤ 0.5
U2G C31G A42G A57U	≤ 0.5
U2G A21G A69C	0.501
U2G C33U G52A	≤ 0.5
U2G C5A U19A	0.552
U2G U13C A21G U35A	≤ 0.5
U2G G44A G51C A65U	≤ 0.5
U2G G9C A14C A36U C46A C62G	≤ 0.5
U2G A42C U47A	0.573
U2G G58C	0.755
U2G G58A	1.16
U2G U26A U54A	≤ 0.5
U2G A40U C55U A69U	≤ 0.5
U2G C46A G58C C62U	≤ 0.5
U2G C24G C31U G67C	≤ 0.5
U2G C49U G51C C55A	≤ 0.5
U2G G39A G51A	≤ 0.5
U2G C34G C49G C61U A69G	≤ 0.5
U2G G9C A36U A45C	≤ 0.5
U2G C11U	0.824
U2G G58A C60A C66G	0.562
U2G C31G C33G A40U G52A C60G C62U	0.515
